Residue numbers refer to the chain shown, from its start.
Columns and labels:
Conditions in all cases: stereoisomer not certain
OR2A7 = test system: T1, OR2A7
T1 sequence (whole entry): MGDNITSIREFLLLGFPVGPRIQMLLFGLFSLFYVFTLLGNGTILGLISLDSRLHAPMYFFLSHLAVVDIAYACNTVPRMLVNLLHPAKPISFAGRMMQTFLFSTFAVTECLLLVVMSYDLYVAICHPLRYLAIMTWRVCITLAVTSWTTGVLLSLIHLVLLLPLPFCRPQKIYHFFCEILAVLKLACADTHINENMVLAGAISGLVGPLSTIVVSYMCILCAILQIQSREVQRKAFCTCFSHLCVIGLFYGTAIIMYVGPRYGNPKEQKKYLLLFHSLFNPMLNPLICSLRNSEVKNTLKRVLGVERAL
Procedure, shortened: (§1)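 Each entry records the cell line, G-protein, co-transfected protein and tags used. Methods varied with the source, often transient luciferase assays in mammalian cell lines. A receptor–molecule pair is called responsive (active) if the original authors judged its signal statistically different from baseline and non-responsive (inactive) otherwise.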

OR2AE1 (Homo sapiens) = molecular target: T2, OR2AE1 (Homo sapiens) (UniProt Q8NHA4)
T2 sequence (whole entry): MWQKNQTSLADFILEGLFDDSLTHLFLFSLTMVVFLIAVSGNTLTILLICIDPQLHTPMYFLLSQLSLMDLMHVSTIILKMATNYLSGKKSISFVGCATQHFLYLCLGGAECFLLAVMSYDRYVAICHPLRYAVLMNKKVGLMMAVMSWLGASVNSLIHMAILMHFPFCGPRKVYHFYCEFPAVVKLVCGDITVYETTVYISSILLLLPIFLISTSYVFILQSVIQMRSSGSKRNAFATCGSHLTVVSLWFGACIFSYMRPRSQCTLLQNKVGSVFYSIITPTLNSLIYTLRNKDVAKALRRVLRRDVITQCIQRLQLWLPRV
Procedure, shortened: as §1

OR2AG1 (Homo sapiens) = molecular target: T3, OR2AG1 (Homo sapiens) (UniProt Q9H205)
T3 sequence (whole entry): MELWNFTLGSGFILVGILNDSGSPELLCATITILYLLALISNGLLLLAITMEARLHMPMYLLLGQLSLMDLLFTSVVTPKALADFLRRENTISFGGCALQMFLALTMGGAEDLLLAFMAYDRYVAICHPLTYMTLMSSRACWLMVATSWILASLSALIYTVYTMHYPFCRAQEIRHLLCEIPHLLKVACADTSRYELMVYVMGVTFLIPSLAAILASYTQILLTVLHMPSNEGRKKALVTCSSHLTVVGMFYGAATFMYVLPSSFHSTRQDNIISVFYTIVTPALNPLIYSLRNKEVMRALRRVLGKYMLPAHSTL
Procedure, shortened: as §1

OR2AG2 (Homo sapiens) = molecular target: T4, OR2AG2 (Homo sapiens) (UniProt A6NM03)
T4 sequence (whole entry): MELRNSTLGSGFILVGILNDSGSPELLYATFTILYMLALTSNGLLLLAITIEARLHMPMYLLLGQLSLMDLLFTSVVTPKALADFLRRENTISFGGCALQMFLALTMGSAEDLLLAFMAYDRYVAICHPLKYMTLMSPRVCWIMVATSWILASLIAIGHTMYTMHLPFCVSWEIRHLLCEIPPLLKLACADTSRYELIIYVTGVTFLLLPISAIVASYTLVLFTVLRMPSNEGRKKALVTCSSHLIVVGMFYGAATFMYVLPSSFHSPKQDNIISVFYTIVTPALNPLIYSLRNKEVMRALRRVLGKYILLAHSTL
Procedure, shortened: as §1

OR2AK2 (Homo sapiens) = molecular target: T5, OR2AK2 (Homo sapiens) (UniProt Q8NG84)
T5 sequence (whole entry): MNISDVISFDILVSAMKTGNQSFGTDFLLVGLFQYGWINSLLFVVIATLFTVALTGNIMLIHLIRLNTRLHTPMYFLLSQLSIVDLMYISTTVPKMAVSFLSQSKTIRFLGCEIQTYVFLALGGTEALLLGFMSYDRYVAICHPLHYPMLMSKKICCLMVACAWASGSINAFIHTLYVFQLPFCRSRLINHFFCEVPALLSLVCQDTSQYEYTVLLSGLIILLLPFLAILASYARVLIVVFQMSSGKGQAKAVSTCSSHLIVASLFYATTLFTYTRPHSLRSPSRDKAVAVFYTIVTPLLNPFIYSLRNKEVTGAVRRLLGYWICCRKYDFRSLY
Procedure, shortened: as §1

OR2AP1 (Homo sapiens) = molecular target: T6, OR2AP1 (Homo sapiens) (UniProt Q8NGE2)
T6 sequence (whole entry): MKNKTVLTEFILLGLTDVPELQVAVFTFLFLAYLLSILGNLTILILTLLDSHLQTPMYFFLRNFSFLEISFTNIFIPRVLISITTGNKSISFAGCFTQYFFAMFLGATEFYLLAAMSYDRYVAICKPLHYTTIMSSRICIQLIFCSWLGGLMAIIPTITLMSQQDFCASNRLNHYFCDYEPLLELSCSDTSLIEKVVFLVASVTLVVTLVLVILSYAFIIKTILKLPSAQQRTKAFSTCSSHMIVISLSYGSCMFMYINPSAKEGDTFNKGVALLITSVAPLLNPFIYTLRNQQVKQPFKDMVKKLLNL
Procedure, shortened: as §1

OR2AT4 (Homo sapiens) = molecular target: T7, OR2AT4 (Homo sapiens) (UniProt A6NND4)
T7 sequence (whole entry): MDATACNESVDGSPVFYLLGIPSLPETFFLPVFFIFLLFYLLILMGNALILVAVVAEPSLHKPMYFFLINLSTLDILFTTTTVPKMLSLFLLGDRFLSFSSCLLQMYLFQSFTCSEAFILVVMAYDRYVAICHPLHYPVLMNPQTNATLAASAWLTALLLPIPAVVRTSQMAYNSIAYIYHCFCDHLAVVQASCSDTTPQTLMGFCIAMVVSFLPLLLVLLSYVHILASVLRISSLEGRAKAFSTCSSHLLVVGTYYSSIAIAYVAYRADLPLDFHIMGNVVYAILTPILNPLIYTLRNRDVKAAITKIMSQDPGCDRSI
Procedure, shortened: as §1

OR2B11 (Homo sapiens) = molecular target: T8, OR2B11 (Homo sapiens) (UniProt Q5JQS5)
T8 sequence (whole entry): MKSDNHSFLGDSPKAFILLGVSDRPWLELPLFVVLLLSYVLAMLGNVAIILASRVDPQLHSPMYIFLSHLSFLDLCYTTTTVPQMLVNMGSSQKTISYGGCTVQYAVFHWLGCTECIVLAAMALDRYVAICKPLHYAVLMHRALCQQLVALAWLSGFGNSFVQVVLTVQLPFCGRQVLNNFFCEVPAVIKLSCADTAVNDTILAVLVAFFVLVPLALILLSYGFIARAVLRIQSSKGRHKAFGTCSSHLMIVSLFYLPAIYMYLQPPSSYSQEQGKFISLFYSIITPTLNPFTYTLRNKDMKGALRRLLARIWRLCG
Procedure, shortened: as §1

OR2B2 (Homo sapiens) = molecular target: T9, OR2B2 (Homo sapiens) (UniProt Q9GZK3)
T9 sequence (whole entry): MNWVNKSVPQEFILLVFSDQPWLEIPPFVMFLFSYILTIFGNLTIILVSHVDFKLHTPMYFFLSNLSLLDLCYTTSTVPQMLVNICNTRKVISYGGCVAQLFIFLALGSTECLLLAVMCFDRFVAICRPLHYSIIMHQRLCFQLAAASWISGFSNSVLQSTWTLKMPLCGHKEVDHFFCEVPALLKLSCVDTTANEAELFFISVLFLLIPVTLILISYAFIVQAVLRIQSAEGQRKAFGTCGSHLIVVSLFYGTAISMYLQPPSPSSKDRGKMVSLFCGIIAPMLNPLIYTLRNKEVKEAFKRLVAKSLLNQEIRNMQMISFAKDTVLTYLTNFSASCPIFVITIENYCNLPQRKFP
Procedure, shortened: as §1

OR2B3 (Homo sapiens) = molecular target: T10, OR2B3 (Homo sapiens) (UniProt O76000)
T10 sequence (whole entry): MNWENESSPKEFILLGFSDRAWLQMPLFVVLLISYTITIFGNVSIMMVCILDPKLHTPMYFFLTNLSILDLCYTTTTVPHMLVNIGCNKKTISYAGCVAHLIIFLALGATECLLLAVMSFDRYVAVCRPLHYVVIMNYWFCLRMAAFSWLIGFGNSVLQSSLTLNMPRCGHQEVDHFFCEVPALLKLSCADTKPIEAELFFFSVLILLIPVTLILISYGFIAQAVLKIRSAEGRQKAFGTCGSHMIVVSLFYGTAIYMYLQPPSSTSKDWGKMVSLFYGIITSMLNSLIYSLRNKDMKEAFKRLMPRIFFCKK
Procedure, shortened: as §1

OR2B6 (Homo sapiens) = molecular target: T11, OR2B6 (Homo sapiens) (UniProt P58173)
T11 sequence (whole entry): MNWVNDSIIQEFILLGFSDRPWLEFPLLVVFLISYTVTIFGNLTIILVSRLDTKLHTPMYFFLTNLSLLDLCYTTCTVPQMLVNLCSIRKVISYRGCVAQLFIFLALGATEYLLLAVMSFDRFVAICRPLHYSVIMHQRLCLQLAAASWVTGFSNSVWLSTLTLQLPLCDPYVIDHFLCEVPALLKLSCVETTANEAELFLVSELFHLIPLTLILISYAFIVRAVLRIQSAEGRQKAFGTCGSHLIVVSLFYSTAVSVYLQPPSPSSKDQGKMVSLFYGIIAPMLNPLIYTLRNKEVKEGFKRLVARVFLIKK
Procedure, shortened: as §1

OR2BB [1] = test system: T12, OR2BB
T12 sequence (whole entry): T8 sequence (whole entry) with V198M, G223D
Procedure, shortened: as §1

OR2BB [2] = test system: T13, OR2BB; remark: listed apart in the source
T13 sequence (whole entry): T8 sequence (whole entry) with V198M
Procedure, shortened: as §1

OR2C1 (Homo sapiens) = molecular target: T14, OR2C1 (Homo sapiens) (UniProt O95371)
T14 sequence (whole entry): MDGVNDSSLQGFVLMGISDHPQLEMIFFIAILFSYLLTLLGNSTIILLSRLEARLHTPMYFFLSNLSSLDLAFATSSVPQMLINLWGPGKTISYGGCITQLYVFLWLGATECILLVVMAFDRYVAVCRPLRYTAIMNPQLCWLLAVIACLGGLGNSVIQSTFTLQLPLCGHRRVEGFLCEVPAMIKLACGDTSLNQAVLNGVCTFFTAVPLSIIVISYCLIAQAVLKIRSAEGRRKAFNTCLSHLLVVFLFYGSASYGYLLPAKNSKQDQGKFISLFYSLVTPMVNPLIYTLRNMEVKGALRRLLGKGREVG
Procedure, shortened: as §1

OR2C1 = test system: T15, OR2C1
T15 sequence (whole entry): T14 sequence (whole entry) with C149W
Procedure, shortened: as §1

OR2AJ1 (Homo sapiens) = molecular target: T16, OR2AJ1 (Homo sapiens) (UniProt Q8NGZ0)
T16 sequence (whole entry): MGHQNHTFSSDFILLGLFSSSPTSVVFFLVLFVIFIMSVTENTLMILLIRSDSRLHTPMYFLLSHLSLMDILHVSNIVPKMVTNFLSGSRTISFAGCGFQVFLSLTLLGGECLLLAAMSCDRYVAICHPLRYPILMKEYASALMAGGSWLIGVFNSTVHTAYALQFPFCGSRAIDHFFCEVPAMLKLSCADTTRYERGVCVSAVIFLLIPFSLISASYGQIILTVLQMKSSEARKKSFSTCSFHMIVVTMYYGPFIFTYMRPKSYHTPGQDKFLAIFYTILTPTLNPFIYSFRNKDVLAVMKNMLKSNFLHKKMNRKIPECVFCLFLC
Procedure, shortened: as §1

Measured: odorant receptor agonist call

CCC1OC(=O)C(O)=C1C (configuration not stated)
inactive: OR2A7 | OR2AE1 (Homo sapiens) | OR2AG1 (Homo sapiens) | OR2AG2 (Homo sapiens) | OR2AK2 (Homo sapiens) | OR2AP1 (Homo sapiens) | OR2AT4 (Homo sapiens) | OR2B11 (Homo sapiens) | OR2B2 (Homo sapiens) | OR2B3 (Homo sapiens) | OR2B6 (Homo sapiens) | OR2BB [1] | OR2BB [2] | OR2C1 (Homo sapiens) | OR2C1

CCC(=O)C=CC1C(C)=CCCC1(C)C (configuration not stated)
inactive: OR2B3 (Homo sapiens)

CC(=O)c1c(C)c([N+](=O)[O-])c(C(C)(C)C)c([N+](=O)[O-])c1C
inactive: OR2AE1 (Homo sapiens) | OR2AG1 (Homo sapiens) | OR2AG2 (Homo sapiens) | OR2AJ1 (Homo sapiens) | OR2AK2 (Homo sapiens) | OR2AP1 (Homo sapiens) | OR2AT4 (Homo sapiens) | OR2B11 (Homo sapiens) | OR2B2 (Homo sapiens) | OR2B6 (Homo sapiens) | OR2C1 (Homo sapiens)

CCCC(S)CCOC(C)=O (configuration not stated)
inactive: OR2A7 | OR2AE1 (Homo sapiens) | OR2AG1 (Homo sapiens) | OR2AG2 (Homo sapiens) | OR2AK2 (Homo sapiens) | OR2AP1 (Homo sapiens) | OR2AT4 (Homo sapiens) | OR2B11 (Homo sapiens) | OR2B2 (Homo sapiens) | OR2B3 (Homo sapiens) | OR2B6 (Homo sapiens) | OR2BB [1] | OR2BB [2] | OR2C1 (Homo sapiens) | OR2C1

— the M2OR odorant receptor database
